# Assay results published in ChEMBL document CHEMBL1148785, “Second generation tetrahydroquinoline-based protein farnesyltransferase inhibitors as antimalarials” (J Med Chem, 2007).
# pEC50, pIC50: −log10 of the molar value.
# How the values were obtained:
# Plasmodium falciparum [1] = experiment: Inhibition of Plasmodium falciparum protein farnesyltransferase at 50 nM by scintillation proximity assay
# [2] = Inhibition of Plasmodium falciparum protein farnesyltransferase by scintillation proximity assay
# Plasmodium falciparum [3] = experiment: Inhibition of Plasmodium falciparum protein farnesyltransferase at 5 nM by scintillation proximity assay
# Plasmodium falciparum [4] = experiment: Antimalarial activity against Plasmodium falciparum K1; format: functional; conditions: read-out: ED50 (the source's name)
# Procedure, shortened: (§1)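 Asynchronous culture in type A+ erythrocytes at 0.5% parasitemia and 0.5% hematocrit, grown in RPMI-1640 with 20% heat-inactivated human A+ plasma. Compound was serially diluted from a top final 5 µM, with DMSO vehicle as 100% growth. Plates ran 48 h at 37 °C under 5% CO2/5% O2/90% N2, then [3H]-hypoxanthine (0.3 µCi) for 24 h. Filter-harvested counts were corrected for the uninfected-RBC background. ED50 by linear regression; duplicates averaged.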
# Plasmodium falciparum [5] = experiment: Antimalarial activity against Plasmodium falciparum 3D7; format: functional; conditions: read-out: ED50 (the source's name); procedure, shortened: as §1
# Plasmodium falciparum [6] = experiment: Inhibition of Plasmodium falciparum protein farnesyltransferase at 0.5 nM by scintillation proximity assay
inhibition (Plasmodium falciparum [1]) [%],pIC50 [2],inhibition (Plasmodium falciparum [3]) [%],"pEC50 (Plasmodium falciparum [4]; Plasmodium falciparum, K1)","pEC50 (Plasmodium falciparum [5]; Plasmodium falciparum, 3D7)",inhibition (Plasmodium falciparum [6]) [%],SMILES,pEC50 (Plasmodium falciparum [4]),pEC50 (Plasmodium falciparum [5])
98,8.70,30,7.26,7.37,77,Cn1cncc1CN1CC(N(CC2CCN(C(=O)CC(F)(F)F)CC2)S(=O)(=O)c2ccccn2)Cc2cc(C#N)ccc21 (stereo not drawn),,
,< 7.30,,< 5.30,< 5.30,,Cc1cc(C(=O)N(CC(=O)OC(C)(C)C)C2Cc3cc(C#N)ccc3N(Cc3cncn3C)C2)no1 (stereo not drawn),,
99,9.40,,8.70,7.92,,Cn1cnc(S(=O)(=O)N(Cc2ccsc2)C2Cc3cc(C#N)ccc3N(Cc3cncn3C)C2)c1 (stereo not drawn),,
98,9.22,24,7.89,7.74,91,CC(C)C(=O)N1CCC(CN(C2Cc3cc(C#N)ccc3N(Cc3cncn3C)C2)S(=O)(=O)c2ccccn2)CC1 (stereo not drawn),,
99,8.92,17,7.12,7.32,76,Cn1cncc1CN1CC(N(CC2CCN(C(=O)C(C)(C)C)CC2)S(=O)(=O)c2ccccn2)Cc2cc(C#N)ccc21 (stereo not drawn),,
,< 7.30,,< 5.30,< 5.30,,Cn1cncc1CN1CC(N(CC(=O)OC(C)(C)C)C(=O)c2ccccc2)Cc2cc(C#N)ccc21 (stereo not drawn),,
,9.05,,6.89,6.60,,Cn1cnc(S(=O)(=O)N(CCCCC(=O)NCCN)C2Cc3cc(C#N)ccc3N(Cc3cncn3C)C2)c1 (stereo not drawn),,
,< 7.30,,< 5.30,< 5.30,,Cn1cnc(C(=O)N(CC(=O)OC(C)(C)C)C2Cc3cc(C#N)ccc3N(Cc3cncn3C)C2)c1 (stereo not drawn),,
66,,17,5.64,5.55,5,Cn1cnc(S(=O)(=O)N(CC(=O)NC(C)(C)C)C2Cc3cc(C(=O)NC4CCCCC4)ccc3N(Cc3cncn3C)C2)c1 (stereo not drawn),,
99,,89,6.32,6.19,22,C=C(C)CN(C1Cc2cc(-c3ccccc3)ccc2N(Cc2cn(C)cn2)C1)S(=O)(=O)c1cn(C)cn1 (stereo not drawn),,
51,,7,< 5.30,6.22,0,Cn1cncc1CN1CC(N(Cc2ccccc2F)S(C)(=O)=O)Cc2cc(C#N)ccc21 (stereo not drawn),,
34,,9,< 5.30,5.59,0,CN(C)CCCN(C1Cc2cc(C#N)ccc2N(Cc2cncn2C)C1)S(=O)(=O)c1cn(C)cn1 (stereo not drawn),,
11,,2,< 5.30,< 5.30,5,CC(=O)Nc1nc(C)c(S(=O)(=O)N(CC(=O)NC(C)(C)C)C2Cc3cc(C#N)ccc3N(Cc3cncn3C)C2)s1 (stereo not drawn),,
8,,0,5.55,5.55,0,Cn1cnc(CN2CC(N(CC(=O)NC(C)(C)C)S(=O)(=O)c3ccccc3)Cc3cc(-c4ccccc4)ccc32)c1 (stereo not drawn),,
96,,90,7.26,7.15,54,Cn1cnc(S(=O)(=O)N(Cc2ccc(C#N)cc2)C2Cc3cc(C#N)ccc3N(Cc3cncn3C)C2)c1 (stereo not drawn),,
99,,65,7.22,7.06,0,Cn1cnc(S(=O)(=O)N(CCN2CCCC2=O)C2Cc3cc(C#N)ccc3N(Cc3cncn3C)C2)c1 (stereo not drawn),,
65,,6,5.70,5.74,0,COC(=O)N1CCC(CN(C2Cc3cc(C#N)ccc3N(Cc3cncn3C)C2)S(=O)(=O)c2ccc(NC(C)=O)cc2)CC1 (stereo not drawn),,
96,,84,6.39,6.68,49,Cn1cncc1CN1CC(N(Cc2ccc(S(C)(=O)=O)cc2)S(=O)(=O)c2ccccn2)Cc2cc(C#N)ccc21 (stereo not drawn),,
33,,0,6.12,6.16,0,CC(=O)OCC(=O)N(Cc1ccccc1F)C1Cc2cc(C#N)ccc2N(Cc2cncn2C)C1 (stereo not drawn),,
100,,98,7.80,7.80,43,Cn1cnc(S(=O)(=O)N(CCc2ccccc2F)C2Cc3cc(C#N)ccc3N(Cc3cncn3C)C2)c1 (stereo not drawn),,

inhibition (Plasmodium falciparum [1]) [%],pIC50 [2],inhibition (Plasmodium falciparum [3]) [%],"pEC50 (Plasmodium falciparum [4]; Plasmodium falciparum, K1)","pEC50 (Plasmodium falciparum [5]; Plasmodium falciparum, 3D7)",inhibition (Plasmodium falciparum [6]) [%],SMILES,pEC50 (Plasmodium falciparum [4]),pEC50 (Plasmodium falciparum [5])
90,,38,6.82,6.34,0,Cn1cnc(CN2CC(N(CCn3cccc3)S(=O)(=O)c3cn(C)cn3)Cc3cc(-c4ccccc4)ccc32)c1 (stereo not drawn),,
92,,52,5.59,5.90,6,CCN(CCCCN(C1Cc2cc(C#N)ccc2N(Cc2cncn2C)C1)S(=O)(=O)c1ccccn1)C(=O)OC(C)(C)C (stereo not drawn),,
32,,7,< 5.30,< 5.30,0,Cn1cncc1CN1CC(N(CCCN)S(=O)(=O)c2ccccn2)Cc2cc(C#N)ccc21 (stereo not drawn),,
64,,15,5.51,5.57,0,CN(C)CCN(C1Cc2cc(C#N)ccc2N(Cc2cncn2C)C1)S(=O)(=O)c1cn(C)cn1 (stereo not drawn),,
97,,36,7.30,7.30,90,CC(C)OC(=O)N1CCC(CN(C2Cc3cc(C#N)ccc3N(Cc3cncn3C)C2)S(=O)(=O)c2ccccn2)CC1 (stereo not drawn),,
95,,53,5.82,6.52,1,Cn1cncc1CN1CC(N(CCc2ccccc2C(F)(F)F)S(=O)(=O)c2ccccn2)Cc2cc(C#N)ccc21 (stereo not drawn),,
98,,81,6.12,5.62,18,Cn1cnc(CN2CC(N(CCNC(=O)OC(C)(C)C)S(=O)(=O)c3cn(C)cn3)Cc3cc(-c4ccccc4)ccc32)c1 (stereo not drawn),,
99,,99,> 7.70,7.70,66,Cn1cnc(S(=O)(=O)N(Cc2ccc3c(c2)OCCS3(=O)=O)C2Cc3cc(C#N)ccc3N(Cc3cncn3C)C2)c1 (stereo not drawn),,
100,,38,7.35,7.19,93,CC(C)NC(=O)N1CCC(CN(C2Cc3cc(C#N)ccc3N(Cc3cncn3C)C2)S(=O)(=O)c2ccccn2)CC1 (stereo not drawn),,
98,,96,8.15,7.85,49,CCOC(=O)N1CCC(CN(C2Cc3cc(C#N)ccc3N(Cc3cncn3C)C2)S(=O)(=O)c2cn(C)cn2)CC1 (stereo not drawn),,
90,,47,6.40,6.29,14,COC(=O)NCCN(C1Cc2cc(C#N)ccc2N(Cc2cncn2C)C1)S(=O)(=O)c1ccccn1 (stereo not drawn),,
96,,7,6.55,6.56,67,Cn1cncc1CN1CC(N(CC2CCN(S(=O)(=O)c3ccccc3)CC2)S(=O)(=O)c2ccccn2)Cc2cc(C#N)ccc21 (stereo not drawn),,
79,,26,5.43,5.52,0,Cc1oncc1CN(C1Cc2cc(-c3ccccc3)ccc2N(Cc2cn(C)cn2)C1)S(=O)(=O)c1cn(C)cn1 (stereo not drawn),,
99,,93,7.00,7.40,50,Cn1cnc(S(=O)(=O)N(Cc2ccc(F)cc2)C2Cc3cc(C#N)ccc3N(Cc3cncn3C)C2)c1 (stereo not drawn),,
100,,98,6.79,6.21,46,COC(=O)c1ccnc(CN(C2Cc3cc(C#N)ccc3N(Cc3cncn3C)C2)S(=O)(=O)c2cn(C)cn2)c1 (stereo not drawn),,
88,,46,5.46,5.34,0,Cn1cnc(CN2CC(N(Cc3ccc(C(F)(F)F)o3)S(=O)(=O)c3cn(C)cn3)Cc3cc(-c4ccccc4)ccc32)c1 (stereo not drawn),,
97,,83,6.47,6.73,17,COc1ccc(S(=O)(=O)N(Cc2ccc(S(C)(=O)=O)cc2)C2Cc3cc(C#N)ccc3N(Cc3cncn3C)C2)cc1 (stereo not drawn),,
88,,46,5.88,5.76,17,Cn1cncc1CN1CC(N(Cc2cccc3cccnc23)S(=O)(=O)c2ccccn2)Cc2cc(C#N)ccc21 (stereo not drawn),,
97,,81,6.10,6.00,24,Cn1cncc1CN1CC(N(Cc2cccc(C(=O)O)n2)S(=O)(=O)c2ccccn2)Cc2cc(C#N)ccc21 (stereo not drawn),,

SMILES,inhibition (Plasmodium falciparum [1]) [%],pIC50 [2],inhibition (Plasmodium falciparum [3]) [%],"pEC50 (Plasmodium falciparum [4]; Plasmodium falciparum, K1)","pEC50 (Plasmodium falciparum [5]; Plasmodium falciparum, 3D7)",inhibition (Plasmodium falciparum [6]) [%],pEC50 (Plasmodium falciparum [4]),pEC50 (Plasmodium falciparum [5])
COC(=O)N1CCC(CN(C2Cc3cc(C#N)ccc3N(Cc3cncn3C)C2)S(=O)(=O)c2ccccn2)CC1 (stereo not drawn) [listing 1 of 3 here],,8.57,,,,,7.12,7.02
COC(=O)N1CCC(CN(C2Cc3cc(C#N)ccc3N(Cc3cncn3C)C2)S(=O)(=O)c2ccccn2)CC1 (stereo not drawn) [listing 2 of 3 here],,9.24,,,,,7.82,7.80
COC(=O)N1CCC(CN(C2Cc3cc(C#N)ccc3N(Cc3cncn3C)C2)S(=O)(=O)c2ccccn2)CC1 (stereo not drawn) [listing 3 of 3 here],,9.54,,,,,7.89,7.96
